From ChEMBL document CHEMBL2010797, “Exploring aigialomycin d and its analogues as protein kinase inhibitors for cancer targets” (ACS Med Chem Lett, 2011) come the findings set out here.

Assay [1] concerns the target Cyclin-dependent kinase 5 (Homo sapiens, UniProt Q00535). Nature of the assay: Inhibition of CDK5.
Assay [2] deals with T1, MAP kinase-interacting serine/threonine-protein kinase 2 (Homo sapiens, UniProt Q9HBH9). Nature of the assay: Inhibition of MNK2 assessed as enzyme activity at 10 uM relative to control. More on the design: scale not given: the % may be the effect or the level left. The essentials: (§1)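 Single-point test at 10 μM in a 96-kinase screening panel. Reported as % of a DMSO negative control, where a lower value means stronger inhibition.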
Target sequence in this assay (Q9HBH9 whole entry, looked up): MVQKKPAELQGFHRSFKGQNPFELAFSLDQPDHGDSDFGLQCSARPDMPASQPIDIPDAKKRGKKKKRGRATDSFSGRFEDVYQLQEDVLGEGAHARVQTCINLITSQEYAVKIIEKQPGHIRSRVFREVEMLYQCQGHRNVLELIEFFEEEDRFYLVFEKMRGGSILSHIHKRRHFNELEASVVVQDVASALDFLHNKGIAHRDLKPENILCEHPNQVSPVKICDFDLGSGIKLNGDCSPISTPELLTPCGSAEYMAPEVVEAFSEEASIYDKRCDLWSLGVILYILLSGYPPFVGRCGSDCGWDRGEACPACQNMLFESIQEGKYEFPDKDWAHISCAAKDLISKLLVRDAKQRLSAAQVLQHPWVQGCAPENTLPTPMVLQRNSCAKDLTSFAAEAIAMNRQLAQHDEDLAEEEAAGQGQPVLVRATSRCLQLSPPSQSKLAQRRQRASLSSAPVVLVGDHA

The target in assay [3] is Cyclin-dependent kinase 2/cyclin A (Homo sapiens, UniProt P24941). As to the kind of experiment: Inhibition of CDK2/cyclin A using 5-FAM-GGGPATPKKAKKL-COOH as substrate after 1 hr by IMAP assay. The class given is protein-complex assay. The essentials: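 IMAP fluorescence-polarization assay on CDK2/cyclin A. IC50 taken from dose–response curves, given as average ± SD of three independent experiments, or the mean of two for one compound.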

The target in assay [4] is T2, Tyrosine-protein kinase receptor UFO (Homo sapiens, UniProt P30530).
T2 sequence (P30530 whole entry): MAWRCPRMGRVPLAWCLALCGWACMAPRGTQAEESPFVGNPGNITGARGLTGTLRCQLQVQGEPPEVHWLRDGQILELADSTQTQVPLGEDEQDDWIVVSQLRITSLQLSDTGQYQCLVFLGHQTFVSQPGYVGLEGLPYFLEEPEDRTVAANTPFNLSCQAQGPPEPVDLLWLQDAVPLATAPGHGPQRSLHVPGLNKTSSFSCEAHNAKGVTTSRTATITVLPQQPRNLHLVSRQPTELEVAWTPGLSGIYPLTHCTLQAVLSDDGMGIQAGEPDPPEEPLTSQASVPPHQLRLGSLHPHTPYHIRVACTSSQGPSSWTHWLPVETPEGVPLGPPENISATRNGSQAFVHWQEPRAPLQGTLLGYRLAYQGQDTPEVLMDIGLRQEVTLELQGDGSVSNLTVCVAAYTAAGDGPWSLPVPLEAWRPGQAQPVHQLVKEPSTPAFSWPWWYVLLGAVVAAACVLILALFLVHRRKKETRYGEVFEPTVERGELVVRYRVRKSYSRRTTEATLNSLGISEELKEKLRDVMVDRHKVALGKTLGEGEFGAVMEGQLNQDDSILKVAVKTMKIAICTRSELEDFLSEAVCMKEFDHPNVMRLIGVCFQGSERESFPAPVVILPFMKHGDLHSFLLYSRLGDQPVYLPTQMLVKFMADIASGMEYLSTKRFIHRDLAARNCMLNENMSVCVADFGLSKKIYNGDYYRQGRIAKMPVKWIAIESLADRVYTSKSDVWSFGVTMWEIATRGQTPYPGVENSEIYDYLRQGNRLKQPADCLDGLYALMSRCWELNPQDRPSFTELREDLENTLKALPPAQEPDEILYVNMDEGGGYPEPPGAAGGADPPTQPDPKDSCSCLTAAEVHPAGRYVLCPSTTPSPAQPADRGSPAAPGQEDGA
Nature of the assay: Inhibition of AXL.

Assay [5] deals with T1, MAP kinase-interacting serine/threonine-protein kinase 2. Nature of the assay: Inhibition of MNK2 using 5-FAM-TATKSGSTTKNRFVV-NH2 as substrate preincubated for 1 hr prior substrate addition measured after 2 hrs by IMAP assay.
Target sequence in this assay (Q9HBH9 whole entry): as the sequence (Q9HBH9 whole entry, looked up) above
The target is the same in assay [6]. Nature of the assay: Inhibition of MNK2.
Target sequence in this assay (Q9HBH9 whole entry): as the sequence (Q9HBH9 whole entry, looked up) above
Assay [7] has as its target T3, Serine/threonine-protein kinase PLK4 (Homo sapiens) (UniProt O00444).
T3 sequence (whole entry): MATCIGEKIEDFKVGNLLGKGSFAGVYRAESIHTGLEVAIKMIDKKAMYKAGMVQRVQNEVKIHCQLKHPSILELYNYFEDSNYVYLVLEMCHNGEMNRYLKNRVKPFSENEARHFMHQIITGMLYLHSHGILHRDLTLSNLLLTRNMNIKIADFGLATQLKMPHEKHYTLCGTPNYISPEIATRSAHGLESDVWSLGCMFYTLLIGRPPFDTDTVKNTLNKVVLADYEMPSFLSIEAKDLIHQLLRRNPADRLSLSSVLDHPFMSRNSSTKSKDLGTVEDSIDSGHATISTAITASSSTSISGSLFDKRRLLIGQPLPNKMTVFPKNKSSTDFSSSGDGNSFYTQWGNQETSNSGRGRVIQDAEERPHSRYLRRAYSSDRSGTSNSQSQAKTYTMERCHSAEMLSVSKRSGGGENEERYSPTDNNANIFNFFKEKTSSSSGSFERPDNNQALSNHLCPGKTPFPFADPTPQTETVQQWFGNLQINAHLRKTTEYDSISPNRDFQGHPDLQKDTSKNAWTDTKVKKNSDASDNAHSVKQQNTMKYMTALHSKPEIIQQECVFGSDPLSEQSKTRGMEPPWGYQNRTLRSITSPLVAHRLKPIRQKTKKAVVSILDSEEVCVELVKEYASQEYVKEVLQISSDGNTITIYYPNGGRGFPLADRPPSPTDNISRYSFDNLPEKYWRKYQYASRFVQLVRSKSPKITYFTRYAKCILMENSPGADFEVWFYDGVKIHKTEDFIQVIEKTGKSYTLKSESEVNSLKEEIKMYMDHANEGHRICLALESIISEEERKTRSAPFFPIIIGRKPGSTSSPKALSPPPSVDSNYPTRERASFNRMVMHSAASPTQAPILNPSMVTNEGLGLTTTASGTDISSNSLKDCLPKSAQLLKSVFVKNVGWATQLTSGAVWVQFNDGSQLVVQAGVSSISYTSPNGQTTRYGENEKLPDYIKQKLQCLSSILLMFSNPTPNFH
Nature of the assay: Inhibition of PLK4 assessed as enzyme activity at 10 uM relative to control. Further details: scale not given: the % may be the effect or the level left. A digest of the protocol: as §1

Assay [8] addresses Tyrosine-protein kinase receptor UFO (Homo sapiens) (UniProt P30530). As to the kind of experiment: Inhibition of AXL assessed as enzyme activity at 10 uM relative to control. Further details: scale not given: the % may be the effect or the level left. The essentials:
as §1

Assay [9] concerns the target Receptor-type tyrosine-protein kinase FLT3 (Homo sapiens) (UniProt P36888). Nature of the assay: Inhibition of FLT3 assessed as enzyme activity at 10 uM relative to control. Further details: scale not given: the % may be the effect or the level left. The essentials:
as §1

Assay [10] addresses Cyclin-dependent kinase 2/cyclin A (Homo sapiens) (UniProt P24941+P20248+P78396). Nature of the assay: Inhibition of CDK2/cyclin A using 5-FAM-GGGPATPKKAKKL-COOH as substrate at 10 uM after 1 hr by IMAP assay. The assay is classed as protein-complex assay. The essentials: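 IMAP fluorescence-polarization enzyme assay on CDK2/cyclin A, testing competition at the ATP site. Compounds tested at 10 μM, with purvalanol A at 1 μM as reference. Percent inhibition is the average ± SD of three independent experiments, or the mean of two for some compounds.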

SMILES strings stand for the structures.

Cyclin-dependent kinase 5, sequence (Q00535 whole entry): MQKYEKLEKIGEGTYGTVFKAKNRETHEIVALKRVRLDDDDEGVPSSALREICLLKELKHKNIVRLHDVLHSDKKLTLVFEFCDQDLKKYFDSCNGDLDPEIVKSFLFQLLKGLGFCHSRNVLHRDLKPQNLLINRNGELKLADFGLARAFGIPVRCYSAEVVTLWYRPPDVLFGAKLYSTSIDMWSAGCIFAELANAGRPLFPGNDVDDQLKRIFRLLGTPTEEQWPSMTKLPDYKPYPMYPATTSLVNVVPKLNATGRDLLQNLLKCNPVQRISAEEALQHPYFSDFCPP
Receptor-type tyrosine-protein kinase FLT3 (Homo sapiens), sequence (P36888 whole entry): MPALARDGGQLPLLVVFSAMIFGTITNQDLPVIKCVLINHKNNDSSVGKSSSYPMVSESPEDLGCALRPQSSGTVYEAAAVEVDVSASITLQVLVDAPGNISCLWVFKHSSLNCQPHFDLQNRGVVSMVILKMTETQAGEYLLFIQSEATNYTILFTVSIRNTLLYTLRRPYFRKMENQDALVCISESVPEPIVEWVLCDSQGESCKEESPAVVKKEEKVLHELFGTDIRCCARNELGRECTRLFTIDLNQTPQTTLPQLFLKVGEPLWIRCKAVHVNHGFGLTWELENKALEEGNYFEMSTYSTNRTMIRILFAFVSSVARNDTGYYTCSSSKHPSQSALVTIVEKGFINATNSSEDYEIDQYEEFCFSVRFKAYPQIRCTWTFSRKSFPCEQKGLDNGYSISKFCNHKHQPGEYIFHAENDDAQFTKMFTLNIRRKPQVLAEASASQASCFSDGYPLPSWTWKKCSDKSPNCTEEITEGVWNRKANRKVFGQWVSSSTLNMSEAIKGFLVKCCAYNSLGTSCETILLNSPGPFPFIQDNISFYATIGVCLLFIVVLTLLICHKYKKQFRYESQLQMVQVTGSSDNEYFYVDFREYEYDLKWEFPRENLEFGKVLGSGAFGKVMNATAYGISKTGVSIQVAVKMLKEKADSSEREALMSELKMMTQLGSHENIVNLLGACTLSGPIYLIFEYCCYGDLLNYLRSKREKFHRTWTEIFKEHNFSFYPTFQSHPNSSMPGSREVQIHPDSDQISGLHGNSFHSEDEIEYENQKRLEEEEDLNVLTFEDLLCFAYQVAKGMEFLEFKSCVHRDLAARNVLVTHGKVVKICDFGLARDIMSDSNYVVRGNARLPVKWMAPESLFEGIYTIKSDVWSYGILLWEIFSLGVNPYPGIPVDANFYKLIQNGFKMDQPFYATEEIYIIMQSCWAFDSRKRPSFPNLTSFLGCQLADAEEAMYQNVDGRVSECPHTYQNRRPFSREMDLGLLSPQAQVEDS

In the case of `C[C@H]1C/C=C/[C@@H](O)[C@@H](O)CC/C=C/c2cc(O)cc(O)c2C(=O)O1` [AIGIALOMYCIN D], the IC50 in assay [1] came to 6 µM; in assay [3], 21 µM; in assay [5], 450 nM. Further, the Activity came out at 0.15% in assay [2], 9.6% in [7], 4.7% in assay [8] and 7.1% in [9]. Also, the values for the Kd in assay [4] and in assay [6] were 1000 nM and 160 nM, respectively. Besides, the inhibition in assay [10] worked out at 55%.
